Source: PubChem BioAssay
T cruzi growth-1 – T. cruzi proliferation inhibition | T. cruzi beta-gal in NIH3T3, GalScreen luminescence, 90 h | inhibition, % at 8.34 µM | hit rate 5.9% among 77,000 | AID 624255;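 active means mean inhibition above about 93%, with at least 55% of replicates each passing it, limit read from the data, passing the limit was not always enough; inconclusive means only one of those two conditions holds; inactive means neither condition holds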
IDH1 R132H inh – blocks human IDH1 R132H reductase activity; AID 624101; inhibition, % at 10 µM; diaphorase/resazurin fluorescence, 60 min; hit rate 0.18% among 70,000; in the data active means inhibition above about 34%; inconclusive means no clear call, values can overlap the other calls; inactive means below about 11%
Target sequence (O75874 whole entry R132H): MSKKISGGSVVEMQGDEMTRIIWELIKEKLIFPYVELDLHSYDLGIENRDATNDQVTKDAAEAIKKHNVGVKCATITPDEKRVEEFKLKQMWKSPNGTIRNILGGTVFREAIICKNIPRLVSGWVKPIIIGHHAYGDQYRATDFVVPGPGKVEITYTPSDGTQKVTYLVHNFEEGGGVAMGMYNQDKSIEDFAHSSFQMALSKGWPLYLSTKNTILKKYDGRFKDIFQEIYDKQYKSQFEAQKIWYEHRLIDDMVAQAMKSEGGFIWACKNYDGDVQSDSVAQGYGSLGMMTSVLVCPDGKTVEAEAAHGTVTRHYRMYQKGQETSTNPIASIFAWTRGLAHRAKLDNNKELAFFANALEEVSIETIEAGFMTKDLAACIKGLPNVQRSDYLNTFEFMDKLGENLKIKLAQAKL
KDM4C inh – inhibitors of human demethylase GASC-1 KDM4C | inhibition, % at 12.5 µM | Q9H3R0 | AID 720574 | hit rate 0.15% among 96,000 | GST-KDM4C 2-372, H3K9me3 peptide, LANCE TR-FRET;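 active means mean replicate inhibition above about 25%, with at least 55% of replicates also reaching it, limit read from the data, passing the limit was not always enough; inconclusive means only one of those two conditions met; inactive means neither condition met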
Target sequence (Q9H3R0 2-372 limits assumed): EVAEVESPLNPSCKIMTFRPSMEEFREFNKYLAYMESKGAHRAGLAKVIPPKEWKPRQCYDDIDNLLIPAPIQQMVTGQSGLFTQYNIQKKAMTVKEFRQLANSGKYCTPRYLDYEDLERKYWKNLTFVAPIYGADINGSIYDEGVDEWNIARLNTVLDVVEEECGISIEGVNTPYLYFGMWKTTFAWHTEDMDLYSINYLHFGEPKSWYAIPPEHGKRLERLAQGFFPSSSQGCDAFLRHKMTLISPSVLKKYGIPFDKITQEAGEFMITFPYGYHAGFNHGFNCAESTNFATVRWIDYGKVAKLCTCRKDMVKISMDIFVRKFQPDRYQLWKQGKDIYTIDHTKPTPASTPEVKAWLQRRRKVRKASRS
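material = GST-tagged GASC-1 (JMJD2C) catalytic fragment, aa 2-372 | amount = enzyme final amount 10 nM | medium = HEPES buffer, pH 7.5, plus ascorbate | also added = H3K9me3 peptide substrate, Fe(II), 2-oxoglutarate | dosing = single dose | times = 30 min demethylation and 1 h detection at room temperature | detection = LANCE TR-FRET | read-out basis = Fall in 671/618 emission ratio as inhibition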
T cruzi growth-2 – Trypanosoma cruzi proliferation inhibition. shares compounds with T cruzi growth-1. T. cruzi beta-gal in NIH3T3, GalScreen luminescence, 90 h. inhibition, % at 8.35 µM. hit rate 72% among 5,600;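 active means mean replicate inhibition above about 95% and at least 55% of replicates individually reaching it, limit read from the data; inconclusive means only one of the two criteria is met; inactive means neither criterion is met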
T cruzi growth-3 – blocks T. cruzi growth in NIH3T3 host cells. hit rate 21% among 5,600. inhibition, % at 2.09 µM. AID 651740. shares compounds with T cruzi growth-1. T. cruzi beta-gal in NIH3T3, GalScreen luminescence, 90 h;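 active means mean inhibition above about 95%, with at least 55% of replicates also reaching it, limit read from the data; inconclusive means meets just one of the two conditions; inactive means meets neither condition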
3T3 cytotox – kills mouse NIH/3T3 fibroblasts. shares compounds with T cruzi growth-1. AID 651742. cytotoxicity (signal decrease), % at 8.35 µM. NIH/3T3 viability, CellTiter-Glo ATP luminescence, 90 h. hit rate 14% among 5,600;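 active means mean signal decrease across replicates above about 35% based on untreated-well scatter, with enough replicates individually passing, limit read from the data; inconclusive means no rule stated though some were filed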
3T3 cytotox 2 – cytotoxicity in mouse NIH/3T3 fibroblasts | NIH/3T3 viability, CellTiter-Glo ATP luminescence, 90 h | shares compounds with T cruzi growth-1 | AID 651744 | hit rate 56% among 5,600 | inhibition, % at 24.9 µM;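 active means mean loss of cell viability signal at or above a set limit, and enough replicates individually reaching it; inconclusive means meets only the mean limit or only the replicate share; inactive means meets neither condition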
Large screens that a line does not name were inactive (follow-up assays come after a bar, where shown); ! = a repeat was not active. The full list was thinned out, with hits kept by preference.

COc1ccc(NC(=O)Nc2ccc3c(c2)C(=O)N([C@@H](C)CO)C[C@H](C)[C@H](CN(C)S(=O)(=O)c2ccc(OC)cc2)OCCCC[C@@H](C)O3)cc1	none (no result: IDH1 R132H inh)
O=C(c1cccc(F)c1)N1CC[C@@H]2[C@H]1c1cc(-c3ccccc3F)ccc1N[C@@H]2CO	none (no result: IDH1 R132H inh)
C[C@H]1CN([C@@H](C)CO)C(=O)CCCn2cc(nn2)CO[C@@H]1CN(C)C(=O)c1ccc(N2CCN(C)CC2)cc1	none
Cc1cccc(S(=O)(=O)N2C[C@@H](O)COC[C@H]3O[C@@H](CC(=O)Nc4ccc(-c5ccccc5)cc4)CC[C@@H]32)c1	T cruzi growth-1 112.6 (no result: IDH1 R132H inh) | T cruzi growth-2 100.3 | T cruzi growth-3 inactive | 3T3 cytotox inactive | 3T3 cytotox 2 78.4
COc1cccc(CNC(=O)C[C@@H]2CC[C@@H](NS(=O)(=O)c3ccccc3OC)[C@@H](CO)O2)c1	none
C[C@H](CO)N1C[C@H](C)[C@H](CN(C)C(=O)NC2CCCCC2)Oc2ccc(NC(=O)Cc3cn(C)c4ccccc34)cc2C1=O	none
C/C=C/c1ccc([C@@H]2[C@@H](CO)N3CCCCN(S(=O)(=O)c4cccs4)C[C@H]23)cc1	none (no result: IDH1 R132H inh)
CCCC#Cc1ccc([C@@H]2[C@H](C#N)N(C(=O)C3CC3)[C@H]2CO)cc1	T cruzi growth-1 98 (no result: IDH1 R132H inh) | T cruzi growth-2 107 | T cruzi growth-3 108 | 3T3 cytotox inactive | 3T3 cytotox 2 inactive
CC(C)NC(=O)Nc1ccc2c(c1)C(=O)N([C@@H](C)CO)C[C@@H](C)[C@@H](CN(C)Cc1ccc(C(=O)O)cc1)OCCCC[C@H](C)O2	none
CC(C)CC#Cc1ccc2c(c1)O[C@@H](CN(C)C(=O)C1CCOCC1)[C@@H](C)CN([C@H](C)CO)S2(=O)=O	none
C[C@H](CO)N1C[C@H](C)[C@H](CN(C)C(=O)c2ccc(F)cc2)Oc2cc(C3=CCCCC3)ccc2S1(=O)=O	T cruzi growth-1 111 (no result: IDH1 R132H inh) | T cruzi growth-2 101 | T cruzi growth-3 inactive | 3T3 cytotox inactive | 3T3 cytotox 2 62
O=S(=O)(c1ccc(F)cc1)N1CCCCN2[C@H](C1)[C@@H](c1ccc(C#CC3CCCC3)cc1)[C@@H]2CO	none (no result: IDH1 R132H inh, KDM4C inh)
Cc1ccc(S(=O)(=O)N(C)C[C@H]2Oc3ccc(NC(=O)NC4CCCCC4)cc3CC(=O)N([C@@H](C)CO)C[C@@H]2C)cc1	none
Cc1ccc(S(=O)(=O)N(C)C[C@@H]2OCCCC[C@@H](C)Oc3ccc(NC(=O)Nc4ccccc4)cc3C(=O)N([C@H](C)CO)C[C@H]2C)cc1	T cruzi growth-1 109.0 | T cruzi growth-2 109.3 | T cruzi growth-3 108.2 | 3T3 cytotox inactive | 3T3 cytotox 2 inactive
C[C@@H]1CCCCO[C@H](CN(C)Cc2ccc(Cl)c(Cl)c2)[C@H](C)CN([C@@H](C)CO)C(=O)c2cc(NC(=O)Nc3ccc(F)cc3)ccc2O1	T cruzi growth-1 106.2 | T cruzi growth-2 99.1 | T cruzi growth-3 110.4 | 3T3 cytotox inactive | 3T3 cytotox 2 inconclusive
C[C@H]1CN([C@@H](C)CO)C(=O)CCCn2cc(nn2)CO[C@@H]1CN(C)Cc1ccccc1	none
C[C@H](CO)N1C[C@H](C)[C@@H](CN(C)C(=O)C2CCC2)Oc2cc(C#CCN(C)C)ccc2S1(=O)=O	T cruzi growth-1 106 | T cruzi growth-2 99 | T cruzi growth-3 inactive | 3T3 cytotox inactive | 3T3 cytotox 2 inactive
CC(C)CC#Cc1ccc2c(c1)O[C@@H](CN(C)Cc1ccccc1F)[C@@H](C)CN([C@H](C)CO)S2(=O)=O	T cruzi growth-1 inconclusive | T cruzi growth-2 97 | T cruzi growth-3 108 | 3T3 cytotox inactive | 3T3 cytotox 2 105
C[C@@H]1CN([C@H](C)CO)S(=O)(=O)c2ccc(C#CCC3CCCC3)cc2O[C@H]1CN(C)C(=O)CN(C)C	none
CCCC#Cc1ccc([C@H]2[C@@H](C#N)N(C(=O)C3CCOCC3)[C@H]2CO)cc1	none (no result: IDH1 R132H inh)
CC(=O)N1CCCCN2[C@H](CO)[C@H](c3ccc(-c4ccccc4)cc3)[C@H]2C1	none (no result: IDH1 R132H inh)
COc1ccc(CC(=O)Nc2cccc(C(=O)O)c2)cc1OC	none (no result: T cruzi growth-1, KDM4C inh)
O=C(Nc1cccc(F)c1)N1CCCCN2[C@@H](CO)[C@@H](c3ccc(C#Cc4ccccc4)cc3)[C@@H]2C1	none (no result: IDH1 R132H inh)
C/C=C/c1ccc([C@@H]2[C@H](CO)N(CC3CC3)C23CN(S(C)(=O)=O)C3)cc1	none (no result: T cruzi growth-1, IDH1 R132H inh)
COc1ccccc1-c1ccc([C@@H]2[C@@H](CO)N3CCCCN(C(=O)NC4CCCC4)C[C@@H]23)cc1	none (no result: IDH1 R132H inh)
CC(C)CC#Cc1ccc2c(c1)O[C@H](CN(C)C(=O)C1CCOCC1)[C@H](C)CN([C@H](C)CO)S2(=O)=O	none
C[C@H](CO)N1C[C@H](C)[C@@H](CN(C)CC2CC2)Oc2ccc(NS(=O)(=O)c3ccc(Cl)cc3)cc2CC1=O	none
O=C(C[C@@H]1C=C[C@@H](NC(=O)Nc2ccc3c(c2)OCO3)[C@@H](CO)O1)NCc1ccccc1	none (no result: KDM4C inh)
C[C@@H]1CCCCO[C@@H](CN(C)Cc2ccc3c(c2)OCO3)[C@H](C)CN([C@@H](C)CO)C(=O)c2cc(NC(=O)Nc3ccc(F)cc3)ccc2O1	T cruzi growth-1 110 | T cruzi growth-2 98 | T cruzi growth-3 inactive | 3T3 cytotox inactive | 3T3 cytotox 2 92
CN(C)CCCNC(=O)[C@H]1[C@H](CO)[C@H]2Cn3c(ccc(-c4ccccc4)c3=O)[C@@H]1N2C(=O)CC1CC1	none (no result: IDH1 R132H inh)
O=c1cc(-c2ccccc2)nc(SCc2nc3ccccc3[nH]2)[nH]1	none (no result: T cruzi growth-1, KDM4C inh)
C[C@H](CO)N1C[C@H](C)[C@H](CN(C)S(=O)(=O)c2cccc(F)c2)Oc2ncc(-c3cc4ccccc4o3)cc2C1=O	none (no result: T cruzi growth-1)
CCC(=O)N1CC[C@@H]2[C@H]1c1cc(-c3cccc(OC)c3)ccc1N(C)[C@H]2CO	none (no result: IDH1 R132H inh)
C[C@@H]1CN([C@@H](C)CO)C(=O)CCCn2nncc2CO[C@@H]1CN(C)C(=O)NC1CCCC1	T cruzi growth-1 inconclusive | T cruzi growth-2 inactive | T cruzi growth-3 inactive | 3T3 cytotox inactive | 3T3 cytotox 2 inactive
O=C(C[C@H]1CC[C@@H]2[C@H](COC[C@@H](O)CN2CCC(F)(F)F)O1)N1CCC(Cc2ccccc2)CC1	T cruzi growth-1 inconclusive (no result: IDH1 R132H inh) | T cruzi growth-2 inactive | T cruzi growth-3 inactive | 3T3 cytotox inactive | 3T3 cytotox 2 inactive
CCCC(=O)Nc1ccc2c(c1)C(=O)N(C)C[C@H](OC)[C@@H](C)CN(C(=O)c1cccnc1)[C@H](C)CO2	none
CN(C)C(=O)[C@H]1[C@H](CO)[C@H]2Cn3c(ccc(-c4cncnc4)c3=O)[C@@H]1N2C(=O)NC1CCCC1	none (no result: IDH1 R132H inh)
Cc1ccc(S(=O)(=O)N(C)C[C@H]2OCCCC[C@H](C)Oc3ccc(NC(=O)Nc4ccccc4)cc3C(=O)N([C@@H](C)CO)C[C@H]2C)cc1	none
Cc1cc(C)c(C#N)c(SCC(=O)Nc2sc3c(c2C#N)CCC3)n1	none (no result: T cruzi growth-1, KDM4C inh)
C[C@@H]1CN([C@H](C)CO)S(=O)(=O)c2ccc(C3=CCCCC3)cc2O[C@H]1CN(C)C(=O)c1ccc(F)cc1	none
C[C@@H]1CN([C@H](C)CO)C(=O)CCCn2nncc2CO[C@@H]1CN(C)Cc1ccc2cccnc2c1	none (no result: IDH1 R132H inh)
O=C(NO)c1cccc(C(=O)N/N=C/c2ccc(Br)o2)c1	none (no result: T cruzi growth-1, KDM4C inh)
